Values joined by “and” are separate entries in the source; they are usually repeats but may differ in a detail not shown here. Equal values may be shown once.
Tests used:
Rattus norvegicus [1] = species on record: Rattus norvegicus; experiment: In vitro rat pituitary cell growth hormone response to the compound was obtained; type: functional, Pituitary gland cell
[2] = biological target: T1, Growth hormone-releasing hormone receptor (Rattus norvegicus) (UniProt Q02644); experiment: Tested for the potency of growth hormone (GRF) on subcutaneous administration in anesthetized male Charles River rats; type: functional, organism-based
T1 sequence (whole entry): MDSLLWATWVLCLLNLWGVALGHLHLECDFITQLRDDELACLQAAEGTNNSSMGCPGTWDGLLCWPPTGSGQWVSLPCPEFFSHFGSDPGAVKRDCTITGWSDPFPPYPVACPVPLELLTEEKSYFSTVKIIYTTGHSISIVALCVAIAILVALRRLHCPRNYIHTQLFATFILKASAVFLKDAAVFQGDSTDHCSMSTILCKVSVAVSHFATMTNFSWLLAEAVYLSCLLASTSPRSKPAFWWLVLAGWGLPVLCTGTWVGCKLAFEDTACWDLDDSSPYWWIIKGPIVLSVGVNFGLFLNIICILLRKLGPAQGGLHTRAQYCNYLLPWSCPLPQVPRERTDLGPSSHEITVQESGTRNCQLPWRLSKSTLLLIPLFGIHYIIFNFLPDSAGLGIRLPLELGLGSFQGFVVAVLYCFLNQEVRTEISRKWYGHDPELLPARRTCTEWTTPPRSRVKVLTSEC
Summary of the method: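 Pentobarbital-anesthetized male rats (175-275 g), six to nine per group, received two subcutaneous doses of analogue or of reference GRF(1-29)NH2, in 0.5 mL, 30 min after anesthesia. Plasma GH measured by RIA 15 min later. Potency with 95% confidence limits calculated from a four-point assay design by the Pugsley method.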

Rattus norvegicus [3] = experiment: Effect on growth hormone release(GRF) was determined in nembutal-anesthetized rat, at dose of 20 ug/100 g body weight.; type: functional, organism-based
Summary of the method: (§1)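 Male Charles River rats (175-275 g), anesthetized with sodium pentobarbital 6 mg/100 g body weight. Six to nine per group. Peptide or saline given subcutaneously in 0.5 mL, 30 min after anesthetic. Jugular vein blood taken 15 min post-injection. Plasma GH measured by radioimmunoassay and reported as ng/mL, mean ± SEM.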

[4] = biological target: T1, Growth hormone-releasing hormone receptor (Rattus norvegicus); experiment: In vitro rat pituitary cell growth hormone response was obtained; type: functional, cell-based; settings: Pituitary gland cell
Rattus norvegicus [5] = experiment: Effect on growth hormone release(GRF) was determined in nembutal-anesthetized rat, at dose of 50 ug/100 g body weight.; type: functional, organism-based; summary of the method: as §1
[6] = biological target: T1, Growth hormone-releasing hormone receptor (Rattus norvegicus); experiment: Effect on growth hormone release(GRF) was determined in nembutal-anesthetized rat, at dose of 100 ug/100 g body weight.; type: functional; summary of the method: as §1
[7] = biological target: T1, Growth hormone-releasing hormone receptor (Rattus norvegicus); experiment: Effect on growth hormone release(GRF) was determined in nembutal-anesthetized rat, at dose of 10 ug/100 g body weight.; type: functional; summary of the method: as §1
Rattus norvegicus [8] = experiment: Effect on growth hormone release(GRF) was determined in nembutal-anesthetized rat, at dose of 40 ug/100 g body weight.; type: functional, organism-based; summary of the method: as §1

Potency [2] | Plasma GH release [6] | Plasma GH release [7] | Compound | also measured
670% |  |  | CC[C@H](C)[C@H](NC(=O)C(CC(=O)O)NC(=O)[C@H](CCC(N)=O)NC(=O)[C@H](CC(C)C)NC(=O)[C@H](CC(C)C)NC(=O)[C@H](CCCCN)NC(=O)[C@H](CCCN=C(N)N)NC(=O)[C@H](C)NC(=O)[C@H](CO)NC(=O)[C@H](CC(C)C)NC(=O)[C@H](CCC(N)=O)NC(=O)CNC(=O)[C@H](CC(C)C)NC(=O)[C@@H](NC(=O)[C@H](CCCCN)NC(=O)[C@H](CCCN=C(N)N)NC(=O)[C@H](Cc1ccc(O)cc1)NC(=O)[C@H](CO)NC(=O)[C@H](CC(N)=O)NC(=O)[C@@H](NC(=O)[C@H](Cc1ccccc1)NC(=O)[C@@H](NC(=O)[C@H](C)NC(=O)C(CC(=O)O)NC(=O)[C@@H](C)NC(=O)[C@@H](N)Cc1ccc(O)cc1)[C@@H](C)CC)[C@@H](C)O)C(C)C)C(=O)N[C@@H](CCSC)C(=O)N[C@@H](CO)C(=O)N[C@@H](CCCN=C(N)N)C(N)=O (stereo in doubt) | Potency (Rattus norvegicus [1]): 150%
53% |  |  | CC[C@H](C)[C@H](NC(=O)[C@H](C)NC(=O)[C@H](CC(=O)O)NC(=O)[C@H](C)NC(=O)[C@@H](N)Cc1ccc(O)cc1)C(=O)N[C@@H](Cc1ccccc1)C(=O)N[C@H](C(=O)N[C@H](CC(N)=O)C(=O)N[C@@H](CO)C(=O)N[C@@H](Cc1ccc(O)cc1)C(=O)N[C@@H](CCCN=C(N)N)C(=O)N[C@@H](CCCCN)C(=O)N[C@H](C(=O)N[C@@H](CC(C)C)C(=O)NCC(=O)N[C@@H](CCC(N)=O)C(=O)N[C@@H](CC(C)C)C(=O)N[C@@H](CO)C(=O)N[C@@H](C)C(=O)N[C@@H](CCCN=C(N)N)C(=O)N[C@@H](CCCCN)C(=O)N[C@@H](CC(C)C)C(=O)N[C@@H](CC(C)C)C(=O)N[C@@H](CCC(N)=O)C(=O)N[C@@H](CC(=O)O)C(=O)N[C@H](C(=O)N[C@@H](CC(C)C)C(N)=O)[C@@H](C)CC)C(C)C)[C@@H](C)O | Plasma GH release (Rattus norvegicus [3]): 1550 ng/mL; Potency [4]: 25%; Plasma GH release (Rattus norvegicus [5]): 2370 ng/mL
54% |  |  | Ac-YADAIFTNSYRKVLGQLSARKLLQDIL-NH2 | Plasma GH release (Rattus norvegicus [3]): 1270 ng/mL; Plasma GH release (Rattus norvegicus [5]): 2730 ng/mL
220% |  |  | CC[C@H](C)[C@H](NC(=O)[C@H](C)NC(=O)[C@H](CC(=O)O)NC(=O)[C@H](C)NC(=O)[C@@H](N)Cc1ccc(O)cc1)C(=O)N[C@@H](Cc1ccccc1)C(=O)N[C@H](C(=O)N[C@H](CC(N)=O)C(=O)N[C@@H](CO)C(=O)N[C@@H](Cc1ccc(O)cc1)C(=O)N[C@@H](CCCN=C(N)N)C(=O)N[C@@H](CCCCN)C(=O)N[C@H](C(=O)N[C@@H](CC(C)C)C(=O)NCC(=O)N[C@@H](CCC(N)=O)C(=O)N[C@@H](CC(C)C)C(=O)N[C@@H](CO)C(=O)N[C@@H](C)C(=O)N[C@@H](CCCN=C(N)N)C(=O)N[C@@H](CCCCN)C(=O)N[C@@H](CC(C)C)C(=O)N[C@@H](CC(C)C)C(=O)N[C@@H](CCC(N)=O)C(=O)N[C@@H](CC(=O)O)C(=O)N[C@H](C(=O)N[C@@H](CCSC)C(=O)N[C@@H](CO)C(=O)N[C@@H](CCCN=C(N)N)C(N)=O)[C@@H](C)CC)C(C)C)[C@@H](C)O | 
< 5% | 340 ng/mL | 314 ng/mL | CC[C@H](C)[C@H](NC(=O)[C@H](C)NC(=O)[C@@H](CC(=O)O)NC(=O)[C@@H](C)NC(=O)[C@@H](N)Cc1ccc(O)cc1)C(=O)N[C@@H](Cc1ccccc1)C(=O)N[C@H](C(=O)N[C@H](CC(N)=O)C(=O)N[C@@H](CO)C(=O)N[C@@H](Cc1ccc(O)cc1)C(=O)N[C@@H](CCCN=C(N)N)C(=O)N[C@@H](CCCCN)C(=O)N[C@H](C(=O)N[C@@H](CC(C)C)C(=O)NCC(=O)N[C@@H](CCC(N)=O)C(=O)N[C@@H](CC(C)C)C(=O)N[C@@H](CO)C(=O)N[C@@H](C)C(=O)N[C@@H](CCCN=C(N)N)C(=O)N[C@@H](CCCCN)C(=O)N[C@@H](CC(C)C)C(N)=O)C(C)C)[C@@H](C)O | 
< 1% | 406 ng/mL |  | CC[C@H](C)[C@H](NC(=O)[C@H](C)NC(=O)[C@H](CC(=O)O)NC(=O)[C@H](C)NC(=O)[C@@H](N)Cc1ccc(O)cc1)C(=O)N[C@@H](Cc1ccccc1)C(=O)N[C@H](C(=O)N[C@@H](CC(N)=O)C(=O)N[C@@H](CO)C(=O)N[C@@H](Cc1ccc(O)cc1)C(=O)N[C@@H](CCCN=C(N)N)C(=O)N[C@@H](CCCCN)C(=O)N[C@H](C(=O)N[C@@H](CC(C)C)C(=O)NCC(=O)N[C@@H](CCC(N)=O)C(=O)N[C@@H](CC(C)C)C(=O)N[C@@H](CO)C(=O)N[C@@H](C)C(=O)N[C@@H](CCCN=C(N)N)C(=O)N[C@@H](CCCCN)C(=O)N[C@@H](CC(C)C)C(=O)N[C@@H](CC(C)C)C(=O)N[C@@H](CCCN=C(N)N)C(N)=O)C(C)C)[C@@H](C)O | Plasma GH release (Rattus norvegicus [8]): 392 ng/mL
< 5% |  | 417 ng/mL and 305 ng/mL | CC[C@H](C)[C@H](NC(=O)[C@H](C)NC(=O)[C@H](CC(=O)O)NC(=O)[C@@H](C)NC(=O)[C@@H](N)Cc1ccc(O)cc1)C(=O)N[C@@H](Cc1ccccc1)C(=O)N[C@H](C(=O)N[C@H](CC(N)=O)C(=O)N[C@@H](CO)C(=O)N[C@@H](Cc1ccc(O)cc1)C(=O)N[C@@H](CCCN=C(N)N)C(=O)N[C@@H](CCCCN)C(=O)N[C@H](C(=O)N[C@@H](CC(C)C)C(=O)NCC(=O)N[C@@H](CCC(N)=O)C(=O)N[C@@H](CC(C)C)C(=O)N[C@@H](CO)C(=O)N[C@@H](C)C(=O)N[C@@H](CCCN=C(N)N)C(=O)N[C@@H](CCCCN)C(=O)N[C@@H](CC(C)C)C(N)=O)C(C)C)[C@@H](C)O | 
1200% |  |  | CC[C@H](C)[C@H](NC(=O)[C@H](C)NC(=O)[C@H](CC(=O)O)NC(=O)[C@H](C)NC(=O)[C@H](Cc1ccc(O)cc1)NC(C)=O)C(=O)N[C@@H](Cc1ccccc1)C(=O)N[C@H](C(=O)N[C@@H](CC(N)=O)C(=O)N[C@@H](CO)C(=O)N[C@@H](Cc1ccc(O)cc1)C(=O)N[C@@H](CCCN=C(N)N)C(=O)N[C@@H](CCCCN)C(=O)N[C@H](C(=O)N[C@@H](CC(C)C)C(=O)NCC(=O)N[C@@H](CCC(N)=O)C(=O)N[C@@H](CC(C)C)C(=O)N[C@@H](CO)C(=O)N[C@@H](C)C(=O)N[C@@H](CCCN=C(N)N)C(=O)N[C@@H](CCCCN)C(=O)N[C@@H](CC(C)C)C(=O)N[C@@H](CC(C)C)C(=O)N[C@@H](CCC(N)=O)C(=O)N[C@@H](CC(=O)O)C(=O)N[C@H](C(=O)N[C@@H](CCSC)C(=O)N[C@@H](CO)C(=O)N[C@@H](CCCN=C(N)N)C(N)=O)[C@@H](C)CC)C(C)C)[C@@H](C)O | Potency (Rattus norvegicus [1]): 240%
< 5% | 719 ng/mL | 358 ng/mL | Ac-HADAIFTNSYRKVLGQLSARKLLQ-NH2 | 
< 1% |  |  | CC[C@H](C)[C@H](NC(=O)[C@H](C)NC(=O)[C@H](CC(=O)O)NC(=O)[C@H](C)NC(=O)[C@@H](N)Cc1ccc(O)cc1)C(=O)N[C@@H](Cc1ccccc1)C(=O)N[C@H](C(=O)N[C@@H](CC(N)=O)C(=O)N[C@@H](CO)C(=O)N[C@@H](Cc1ccc(O)cc1)C(=O)N[C@@H](CCCN=C(N)N)C(=O)N[C@@H](CCCCN)C(=O)N[C@H](C(=O)N[C@@H](CC(C)C)C(=O)NCC(=O)N[C@@H](CCC(N)=O)C(=O)N[C@@H](CC(C)C)C(=O)N[C@@H](CO)C(=O)N[C@@H](C)C(=O)N[C@@H](CCCN=C(N)N)C(=O)N[C@@H](CCCCN)C(=O)N[C@@H](CC(C)C)C(=O)N[C@@H](CC(C)C)C(=O)N[C@@H](CCC(N)=O)C(N)=O)C(C)C)[C@@H](C)O | Potency [4]: 0.008%
< 5% | 401 ng/mL | 498 ng/mL | CC[C@H](C)[C@H](NC(=O)[C@H](C)NC(=O)[C@@H](CC(=O)O)NC(=O)[C@H](C)NC(=O)[C@@H](N)Cc1ccc(O)cc1)C(=O)N[C@@H](Cc1ccccc1)C(=O)N[C@H](C(=O)N[C@H](CC(N)=O)C(=O)N[C@@H](CO)C(=O)N[C@@H](Cc1ccc(O)cc1)C(=O)N[C@@H](CCCN=C(N)N)C(=O)N[C@@H](CCCCN)C(=O)N[C@H](C(=O)N[C@@H](CC(C)C)C(=O)NCC(=O)N[C@@H](CCC(N)=O)C(=O)N[C@@H](CC(C)C)C(=O)N[C@@H](CO)C(=O)N[C@@H](C)C(=O)N[C@@H](CCCN=C(N)N)C(=O)N[C@@H](CCCCN)C(=O)N[C@@H](CC(C)C)C(N)=O)C(C)C)[C@@H](C)O | 
< 5% | 385 ng/mL | 512 ng/mL | CC[C@H](C)[C@H](NC(=O)[C@H](C)NC(=O)[C@H](CC(=O)O)NC(=O)[C@@H](C)N(C)C(=O)[C@@H](N)Cc1ccc(O)cc1)C(=O)N[C@@H](Cc1ccccc1)C(=O)N[C@H](C(=O)N[C@H](CC(N)=O)C(=O)N[C@@H](CO)C(=O)N[C@@H](Cc1ccc(O)cc1)C(=O)N[C@@H](CCCN=C(N)N)C(=O)N[C@@H](CCCCN)C(=O)N[C@H](C(=O)N[C@@H](CC(C)C)C(=O)NCC(=O)N[C@@H](CCC(N)=O)C(=O)N[C@@H](CC(C)C)C(=O)N[C@@H](CO)C(=O)N[C@@H](C)C(=O)N[C@@H](CCCN=C(N)N)C(=O)N[C@@H](CCCCN)C(=O)N[C@@H](CC(C)C)C(N)=O)C(C)C)[C@@H](C)O | 
< 5% | 664 ng/mL | 396 ng/mL | Ac-YADAIFTNSYRKVLGQLSARKLLQ-NH2 | 
